Laboratory results: ChEMBL document CHEMBL1154599 (J Med Chem, 2009)
Active and inactive are the calls of the source. No cut-off for these calls is given here.

Tests used:
[1] = system: Mus musculus; test: Ex vivo inhibition of MAO-B in C57Bl mouse brain at 0.5 mg/kg, po after 8 hrs by radioenzymatic assay; format: functional; set-up: scale not given: the % may be the effect or the level left
Outline: (§1)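 C57Bl mice (n = 6 per group) given 0.5 mg/kg orally and killed at 0.5, 1, 2, 4, 8 or 16 h. Brain homogenates in 0.1 M phosphate pH 7.40 assayed radioenzymatically for MAO-B with [14C]PEA. Mean ± SEM, ANOVA with Dunnett's test.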

[2] = Dissociation constant, pKa by potentiometric titration; format: physicochemical
Outline: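 5 × 10^-4 M sample in 0.15 M KCl acidified to pH 1.8 with 0.5 M HCl, then titrated to pH 12.2 with carbonate-free 0.5 M KOH. Run at 25 ± 0.5 °C under slow argon flow, with a blank titration for standardization. pKa taken from the Bjerrum difference curve.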

[3] = system: Mus musculus; test: Ex vivo inhibition of MAO-B in C57Bl mouse brain at 0.5 mg/kg, po after 2 hrs by radioenzymatic assay; format: functional; set-up: scale not given: the % may be the effect or the level left; outline: as §1
[4] = Octanol-water partition coefficient, log P by potentiometric titration; format: physicochemical
[5] = system: Mus musculus; test: Ex vivo inhibition of MAO-B in C57Bl mouse brain at 0.5 mg/kg, po after 30 mins by radioenzymatic assay; format: functional; set-up: scale not given: the % may be the effect or the level left; outline: as §1
[6] = Aqueous solubility at pH 3.0 by turbidimetric method; format: physicochemical; conditions: aqueous solution
Outline: (§2)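 DMSO stock of compound added in 2 μL portions, about 10 additions, to 50 mM Tris-HCl pH 7.4 or 50 mM acetate pH 3.0 at room temperature, final DMSO below 5%. Precipitation read as light-scattering absorbance rise at 600-820 nm. Solubility limit taken from a bilinear fit of absorbance against DMSO volume. Three independent assays, mean ± SEM.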

[7] = species: Rattus norvegicus; test: Selectivity index, ratio of IC50 for rat MAO-A to IC50 for rat MAO-B
Outline: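 Ratio of IC50 values from rat brain mitochondrial radioenzymatic assays: MAO-A with [14C]5-HT 5 μM, 30 min, and MAO-B with [14C]PEA 0.5 μM, 10 min. Both after 30 min preincubation with compound at 37 °C.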

[8] = system: SH-SY5Y; test: Cytotoxicity against human SH-SY5Y cells assessed as cellular damage up to 10 uM after 24 hrs by MTS assay; format: functional, cell-based
Outline: (§3)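 Human neuroblastoma SH-SY5Y cells kept in DMEM with 10% heat-inactivated FBS. Seeded at 6.25 × 10^4/cm2 and grown 72 h to subconfluence. Switched to serum-free neurobasal medium 30 min before compound, then 24 h at 37 °C with 1, 3, 10, 30 or 100 μM compound. Viability read by colorimetric MTS assay.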

[9] = molecular target: Amine oxidase [flavin-containing] B (Homo sapiens) (UniProt P27338); test: Inhibition of MAO-B in human platelet rich plasma by radioenzymatic assay
Chain of Amine oxidase [flavin-containing] B (Homo sapiens) (P27338 whole entry, looked up): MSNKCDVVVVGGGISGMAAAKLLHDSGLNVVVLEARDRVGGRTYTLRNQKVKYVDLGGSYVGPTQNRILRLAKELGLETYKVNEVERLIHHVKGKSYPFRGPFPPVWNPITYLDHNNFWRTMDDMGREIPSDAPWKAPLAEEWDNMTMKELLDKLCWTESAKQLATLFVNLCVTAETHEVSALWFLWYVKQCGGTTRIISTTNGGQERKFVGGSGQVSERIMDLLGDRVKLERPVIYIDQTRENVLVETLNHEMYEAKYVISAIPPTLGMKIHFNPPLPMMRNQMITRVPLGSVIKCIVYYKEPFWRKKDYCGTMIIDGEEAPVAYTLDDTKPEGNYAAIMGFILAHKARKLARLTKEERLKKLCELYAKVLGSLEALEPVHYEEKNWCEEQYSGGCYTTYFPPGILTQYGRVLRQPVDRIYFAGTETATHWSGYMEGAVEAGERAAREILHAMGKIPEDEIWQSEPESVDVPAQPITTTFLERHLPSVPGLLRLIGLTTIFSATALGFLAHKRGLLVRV

[10] = species: Mus musculus; test: Ex vivo inhibition of MAO-B in C57Bl mouse brain after 1 hr by radioenzymatic assay; format: functional
[11] = system: Mus musculus; test: Ex vivo inhibition of MAO-A in C57Bl mouse brain at 3 mg/kg, po or 3 mg/kg, ip after 1 hr by radioenzymatic assay; format: functional, organism-based
Outline: (§4)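 C57Bl mice (n = 6 per group) dosed orally or intraperitoneally at 3 mg/kg and killed 1 h later. Brains homogenized in 0.1 M phosphate pH 7.40. MAO-A ([14C]5-HT) and MAO-B ([14C]PEA) activities measured by radioenzymatic assay. Mean ± SEM, ANOVA with Dunnett's test.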

[12] = Permeability across PAMPA membrane assessed as retention at 2.5 mM by HDM-PAMPA assay; format: ADME; conditions: 2500 µM
Outline: (§5)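 Hexadecane artificial membrane (0.75 μL per well, applied as 5% v/v in hexane, hexane evaporated) on polycarbonate filters; donor and acceptor in 0.1 M phosphate buffer pH 6.8 with 5% DMSO (iso-pH); 5 h at room temperature, shaking at 75 rpm; quadruplicate. Donor and acceptor concentrations read by UV at λmax. Retention, CA(t)/CD(0) and Pe calculated by the stated equations, τLAG neglected; membrane integrity checked by electrical resistance.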

[13] = molecular target: Cytochrome P450 2C9 (Homo sapiens, UniProt P11712); test: Inhibition of human recombinant CYP2C9; format: ADME
Chain of Cytochrome P450 2C9 (P11712 whole entry, canonical isoform): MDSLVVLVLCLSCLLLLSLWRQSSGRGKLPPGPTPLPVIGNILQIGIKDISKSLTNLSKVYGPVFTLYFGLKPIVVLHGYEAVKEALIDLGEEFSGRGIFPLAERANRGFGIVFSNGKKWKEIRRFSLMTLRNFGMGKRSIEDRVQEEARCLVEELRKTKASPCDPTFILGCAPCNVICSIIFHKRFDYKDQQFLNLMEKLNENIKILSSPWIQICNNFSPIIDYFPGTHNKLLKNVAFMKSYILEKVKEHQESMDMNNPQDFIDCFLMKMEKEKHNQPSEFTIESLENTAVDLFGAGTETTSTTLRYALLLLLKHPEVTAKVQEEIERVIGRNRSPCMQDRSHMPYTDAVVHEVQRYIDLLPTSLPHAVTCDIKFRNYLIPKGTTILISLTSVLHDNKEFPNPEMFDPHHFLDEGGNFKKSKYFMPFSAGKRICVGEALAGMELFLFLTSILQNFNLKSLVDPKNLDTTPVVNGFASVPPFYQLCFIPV
Outline: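 Recombinant human CYP supersomes were incubated at 37 C in incubation/NADPH regenerating buffer with isoform-specific substrates that turn fluorescent on metabolism. The substrate was 3-cyano-7-ethoxycoumarin for CYP1A2 and 7-methoxy-4-trifluoromethylcoumarin for CYP2C9. Fluorescence was read at the appropriate excitation/emission wavelengths, with a literature inhibitor as positive control in each assay.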

[14] = system: SH-SY5Y; test: Cytotoxicity against human SH-SY5Y cells after 24 hrs by MTS assay; format: functional, cell-based; outline: as §3
[15] = Aqueous solubility at pH 7.4 by turbidimetric method; format: physicochemical; conditions: aqueous solution; outline: as §2
[16] = Permeability across PAMPA membrane assessed as amount of drug reaching acceptor compartment at 2.5 mM by HDM-PAMPA assay; format: ADME; conditions: 2500 µM; outline: as §5
[17] = molecular target: Cytochrome P450 3A4 (Homo sapiens, UniProt P08684); test: Inhibition of human recombinant CYP3A4; format: ADME
Chain of Cytochrome P450 3A4 (P08684 whole entry, canonical isoform): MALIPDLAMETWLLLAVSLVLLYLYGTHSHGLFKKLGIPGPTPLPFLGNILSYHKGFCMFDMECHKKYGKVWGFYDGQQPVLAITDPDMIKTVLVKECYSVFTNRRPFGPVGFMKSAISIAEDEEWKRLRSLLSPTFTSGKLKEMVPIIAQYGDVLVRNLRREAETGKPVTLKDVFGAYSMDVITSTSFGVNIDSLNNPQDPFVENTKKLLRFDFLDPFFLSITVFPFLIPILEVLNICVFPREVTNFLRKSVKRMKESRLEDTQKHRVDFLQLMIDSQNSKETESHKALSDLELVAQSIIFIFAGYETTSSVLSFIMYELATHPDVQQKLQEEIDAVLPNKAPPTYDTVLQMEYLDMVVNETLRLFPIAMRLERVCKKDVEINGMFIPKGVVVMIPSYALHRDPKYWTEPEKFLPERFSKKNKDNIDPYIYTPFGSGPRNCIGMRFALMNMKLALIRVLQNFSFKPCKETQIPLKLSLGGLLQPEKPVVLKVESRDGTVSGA
Outline: (§6)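 Human recombinant CYP supersomes incubated at 37 °C with compound in NADPH-regenerating buffer, with fluorogenic substrates: 3-cyano-7-ethoxycoumarin for CYP2C19, […] for CYP3A4. Fluorescence read on a plate reader. Known isoform inhibitors run as positive controls in every assay.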

[18] = molecular target: Cytochrome P450 2C19 (Homo sapiens, UniProt P33261); test: Inhibition of human recombinant CYP2C19; format: ADME; outline: as §6
Chain of Cytochrome P450 2C19 (P33261 whole entry): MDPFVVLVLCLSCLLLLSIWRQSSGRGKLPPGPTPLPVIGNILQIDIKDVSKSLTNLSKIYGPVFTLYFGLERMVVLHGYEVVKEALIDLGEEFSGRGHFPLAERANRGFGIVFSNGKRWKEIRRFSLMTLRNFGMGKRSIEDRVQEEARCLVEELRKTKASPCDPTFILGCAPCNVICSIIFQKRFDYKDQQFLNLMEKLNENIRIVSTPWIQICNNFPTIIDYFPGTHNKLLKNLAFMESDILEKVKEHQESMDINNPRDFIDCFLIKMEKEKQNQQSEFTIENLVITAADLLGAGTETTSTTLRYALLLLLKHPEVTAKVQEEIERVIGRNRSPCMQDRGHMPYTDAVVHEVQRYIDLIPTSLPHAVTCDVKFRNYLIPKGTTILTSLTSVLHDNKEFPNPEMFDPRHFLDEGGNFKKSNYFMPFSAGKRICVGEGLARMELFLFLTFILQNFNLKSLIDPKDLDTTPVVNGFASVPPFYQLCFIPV

[19] = system: Mus musculus; test: Ex vivo inhibition of MAO-B in C57Bl mouse brain at 0.5 mg/kg, po after 1 hr by radioenzymatic assay; format: functional; set-up: scale not given: the % may be the effect or the level left; outline: as §1
[20] = molecular target: Cytochrome P450 2D6 (Homo sapiens, UniProt P10635); test: Inhibition of human recombinant CYP2D6; format: ADME
Chain of Cytochrome P450 2D6 (P10635 whole entry, canonical isoform): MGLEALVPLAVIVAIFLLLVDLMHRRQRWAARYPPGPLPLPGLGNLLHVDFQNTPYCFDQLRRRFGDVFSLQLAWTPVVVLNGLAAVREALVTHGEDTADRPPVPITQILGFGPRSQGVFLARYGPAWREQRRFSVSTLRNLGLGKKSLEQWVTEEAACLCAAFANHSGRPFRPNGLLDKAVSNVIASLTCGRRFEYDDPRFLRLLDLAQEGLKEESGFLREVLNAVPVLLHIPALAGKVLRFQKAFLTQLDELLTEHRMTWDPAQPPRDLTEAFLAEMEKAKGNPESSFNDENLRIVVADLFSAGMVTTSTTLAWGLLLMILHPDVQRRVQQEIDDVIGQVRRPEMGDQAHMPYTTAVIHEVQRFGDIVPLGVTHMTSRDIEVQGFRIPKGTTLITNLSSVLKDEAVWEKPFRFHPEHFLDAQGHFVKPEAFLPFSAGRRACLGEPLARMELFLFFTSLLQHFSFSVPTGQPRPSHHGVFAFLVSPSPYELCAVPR
Outline: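 Human recombinant CYP isoenzymes (supersomes) were incubated at 37 C with the test compound in incubation/NADPH-regenerating buffer plus a fluorogenic substrate. The substrate was 3-[2-(N,N-diethyl-N-methylammonium)ethyl]-7-methoxy-4-methylcoumarin for CYP2D6 and 7-methoxy-4-phenylcoumarin for CYP2E1. Fluorescent product was read at isoform-appropriate wavelengths, with a literature inhibitor as positive control. IC50 came from nonlinear regression of at least seven concentrations, each in duplicate.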

[21] = system: Mus musculus; test: Ex vivo inhibition of MAO-B in C57Bl mouse brain at 3 mg/kg, po or 3 mg/kg, ip after 1 hr by radioenzymatic assay; format: functional, organism-based; outline: as §4

Work on `CNCc1cc(=O)oc2cc(OCc3cccc(Cl)c3)ccc12.CS(=O)(=O)O` yielded an Activity [1] of 60%, a pKa [2] of 7.18 and an Activity [3] of 90%. It also gave a logP [4] of 2.49, an Activity [5] of 84% and a solubility kinetic [6] of 2820 µg/mL. The Ratio IC50 [7] was 457, the Activity [8] was “inactive” and the IC50 [9] was 0.003 µM. For the same compound, the ED50 [10] was 0.24 mg/kg, the Activity [11] was “inactive” and the permeability [12] was 10%. For the same compound, the IC50 [13] was greater than 5 µM, the IC50 [14] was 29.7 µM and the solubility kinetic [15] was 52 µg/mL. For the same compound, the permeability [16] was 33.8%, the IC50 [17] was greater than 5 µM and the IC50 [18] was greater than 5 µM. For the same compound, the Activity [19] was 86%, the IC50 [20] was greater than 5 µM and the Activity [21] was “Active”.
